Measured values published in ChEMBL document CHEMBL5036345, “Identification of a dual acting SARS-CoV-2 proteases inhibitor through in silico design and step-by-step biological characterization” (Eur J Med Chem, 2021).
Where a SMILES comes first, the peptide text is derived from it. [ ]: non-standard residue; d: D form. The star is where a group is joined. AllylGly = C=CC[C@H](N)C(=O)O; Boc = CC(C)(C)OC(=O)*; NHBn = c1ccc(CN*)cc1; NHtBu = CC(C)(C)N*; ClAc = O=C(CCl)*

Columns and labels:
SARS-CoV-2 [1] = assay: Antiviral activity against Severe acute respiratory syndrome coronavirus 2 UC-1074 infected in African green monkey Vero cells assessed as reduction in plaque formation measured after 5 days by microscopic analysis; type: functional, organism-based; conditions: Severe acute respiratory syndrome coronavirus 2, UC-1074, Vero, 120 h
SARS-CoV-2 [2] = assay: Antiviral activity against Severe acute respiratory syndrome coronavirus 2 UC-1075 infected in African green monkey Vero cells assessed as reduction in plaque formation measured after 5 days by microscopic analysis; type: functional, organism-based; conditions: Severe acute respiratory syndrome coronavirus 2, UC-1075, Vero, 120 h
[3] = Cytotoxicity against African green monkey Vero cells assessed as effect on cell morphology by microscopic analysis; type: cell-based; conditions: chlorocebus sabaeus
How it was run: (§1)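 Vero cells were treated with a compound dilution series in DMEM 2% FCS for 5 days at 37 °C, in parallel with the antiviral assay. MCC is the lowest concentration giving a microscopically detectable change in morphology. CC50 is the concentration halving cell number in mock-infected cultures, counted by Coulter counter.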

Vero = assay: Cytotoxicity against African green monkey Vero cells assessed as reduction in cell viability by coulter counter method; type: cell-based; conditions: chlorocebus sabaeus; how it was run: as §1
[4] = Inhibition of SARS CoV-2 main protease using DABCYL-KTSAVLQ1SGFRKM-E(EDANS)-NH2 as substrate preincubated for 30 mins followed by substrate addition and measured after 4 hrs by multimode microplate reader assay; design: species or system Severe acute respiratory syndrome coronavirus 2
[5] = Inhibition of SARS CoV-2 papain-like protease using Z-Arg-Leu-Arg-Gly-Gly-AMC as substrate preincubated for 30 mins followed by substrate addition and measured after 50 mins by multimode plate reader method; design: species or system Severe acute respiratory syndrome coronavirus 2
Spike glycoprotein = Spike glycoprotein (Severe acute respiratory syndrome coronavirus 2, UniProt P0DTC2); assay: Binding affinity to CM5 sensor chip immobilized SARS-CoV-2 spike glycoprotein assessed as dissociation constant by SPR analysis
How it was run: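 Spike protein (1.25 μM in 10 mM sodium acetate, pH 4.59) was amine-coupled to about 11500 RU, with the first channel as reference. Running buffer was 10× diluted HBS-P plus 5% DMSO. Compounds at 0.75–100 μM were injected at 25 °C and 20 μL/min, with 90 s association and 600 s dissociation. Runs were in triplicate; KD came from a global 1:1 fit.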

Compound	EC50 (SARS-CoV-2 [1]) [µM]	EC50 (SARS-CoV-2 [2]) [µM]	MCC [3] [µM]	CC50 (Vero) [µM]	IC50 [4] [µM]	IC50 [5] [µM]	Kd (Spike glycoprotein) [µM]
CCC(CC)COC(=O)[C@H](C)N[P@](=O)(OC[C@H]1O[C@@](C#N)(c2ccc3c(N)ncnn23)[C@H](O)[C@@H]1O)Oc1ccccc1	0.87	0.61	> 40	> 40	–	–	–
CC(C)C[C@H](NCc1ccc(-c2ccccc2)cc1)C(=O)N[C@@H](Cc1c[nH]c2ccccc12)C(=O)NCc1ccccc1	> 4	> 4	> 20	34.7	23.6	> 25	–
C#CC[C@H](NC(=O)OC(C)(C)C)C(=O)N(Cc1ccccc1)Cc1cn(C)c2ccc(C(=O)OC)cc12	4	20	100	8.09	> 25	> 25	11.4
COC(=O)c1ccc2c(c1)c(CN(CCc1ccc(-c3ccccc3)cc1)Cc1ccccc1)cn2CC(C)C	5.98	0.44	100	31.5	> 25	> 25	3.26
CC(C)(C)NC(=O)[C@H](Cc1c[nH]c2ccccc12)NC(=O)[C@H](Cc1ccccc1)NCc1ccc(-c2ccccc2)cc1	2.19	2.01	> 100	1.49	> 25	> 25	19
CC(C)C[C@H](NCc1ccc(-c2ccccc2)cc1)C(=O)N[C@@H](Cc1c[nH]c2ccccc12)C(=O)NC(C)(C)C	> 4	> 4	20	10.6	1.73	> 25	> 25
C#CC[C@H](NCc1ccccc1)C(=O)N[C@@H](Cc1c[nH]c2ccccc12)C(=O)NCc1ccc(-c2ccccc2)cc1	8.94	10.9	≥ 100	51.5	2.86	> 25	–
C=CC[C@H](NCc1ccccc1)C(=O)N[C@@H](Cc1c[nH]c2ccccc12)C(=O)NCc1ccc(-c2ccccc2)cc1	63.1	> 20	> 100	78.4	> 25	> 25	> 25
C#CC[C@H](NCCC)C(=O)N[C@@H](Cc1c[nH]c2ccccc12)C(=O)NCc1ccc(-c2ccccc2)cc1	> 20	> 20	> 100	42.4	22.7	> 25	–
C#CC[C@H](NCc1ccc(-c2ccccc2)cc1)C(=O)N[C@@H](Cc1c[nH]c2ccccc12)C(=O)NC(C)(C)C	> 4	> 4	20	4.67	> 25	> 25	> 25
CC(C)(C)NC(=O)[C@H](Cc1c[nH]c2ccccc12)NC(=O)[C@@H]1CCCN1C(=O)OC(C)(C)C (Boc-Pro-Trp-NHtBu)	> 100	> 100	> 100	> 100	5.01	> 25	> 25
C=CC[C@H](NC(=O)CCl)C(=O)N[C@@H](Cc1c[nH]c2ccccc12)C(=O)NCc1ccccc1 (ClAc-[AllylGly]-Trp-NHBn)	0.32	1.37	100	38.7	1.72	0.67	> 25
